Legend:
Cytochrome P450 3A4 = Cytochrome P450 3A4 (Homo sapiens, UniProt P08684); assay: Inhibition of CYP3A4; assay type: ADME
Rattus norvegicus [1] = assay: Antiallodynic activity in L5/L6 SNL Sprague-Dawley rat model of […] model assessed as reversal of mechanical force-induced allodynia at 30 mg/kg, ip measured after 30 mins; assay type: functional; conditions: route intraperitoneal
Method in brief: (§1)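 Sprague-Dawley rats under halothane had L5 and L6 spinal nerves tightly ligated with 4-0 silk distal to the DRG, then recovered singly housed. Drug given intraperitoneally. Mechanical withdrawal threshold and radiant-heat withdrawal latency of the affected hind paw were measured.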

Rattus norvegicus [2] = assay: Antihyperalgesic activity in L5/L6 SNL Sprague-Dawley rat model of […] model assessed as reversal of thermal hyperalgesia at 30 mg/kg, ip measured after 30 mins; assay type: functional; conditions: route intraperitoneal; method in brief: as §1
[3] = Metabolic stability in dog liver hepatocytes assessed as compound turnover after 120 mins; assay type: ADME, cell-based, Canis lupus familiaris, Hepatocyte; conditions: 2 h
[4] = molecular target: Nitric oxide synthase, inducible (Homo sapiens, UniProt P35228); assay: Inhibition of human iNOS expressed in baculovirus-infected insect sf9 cells assessed as conversion of [3H]-L-arginine to [3H]-L-citrulline preincubated for 15 mins with compound measured after 45 mins by scintillation counting
Chain of Nitric oxide synthase, inducible (P35228 whole entry): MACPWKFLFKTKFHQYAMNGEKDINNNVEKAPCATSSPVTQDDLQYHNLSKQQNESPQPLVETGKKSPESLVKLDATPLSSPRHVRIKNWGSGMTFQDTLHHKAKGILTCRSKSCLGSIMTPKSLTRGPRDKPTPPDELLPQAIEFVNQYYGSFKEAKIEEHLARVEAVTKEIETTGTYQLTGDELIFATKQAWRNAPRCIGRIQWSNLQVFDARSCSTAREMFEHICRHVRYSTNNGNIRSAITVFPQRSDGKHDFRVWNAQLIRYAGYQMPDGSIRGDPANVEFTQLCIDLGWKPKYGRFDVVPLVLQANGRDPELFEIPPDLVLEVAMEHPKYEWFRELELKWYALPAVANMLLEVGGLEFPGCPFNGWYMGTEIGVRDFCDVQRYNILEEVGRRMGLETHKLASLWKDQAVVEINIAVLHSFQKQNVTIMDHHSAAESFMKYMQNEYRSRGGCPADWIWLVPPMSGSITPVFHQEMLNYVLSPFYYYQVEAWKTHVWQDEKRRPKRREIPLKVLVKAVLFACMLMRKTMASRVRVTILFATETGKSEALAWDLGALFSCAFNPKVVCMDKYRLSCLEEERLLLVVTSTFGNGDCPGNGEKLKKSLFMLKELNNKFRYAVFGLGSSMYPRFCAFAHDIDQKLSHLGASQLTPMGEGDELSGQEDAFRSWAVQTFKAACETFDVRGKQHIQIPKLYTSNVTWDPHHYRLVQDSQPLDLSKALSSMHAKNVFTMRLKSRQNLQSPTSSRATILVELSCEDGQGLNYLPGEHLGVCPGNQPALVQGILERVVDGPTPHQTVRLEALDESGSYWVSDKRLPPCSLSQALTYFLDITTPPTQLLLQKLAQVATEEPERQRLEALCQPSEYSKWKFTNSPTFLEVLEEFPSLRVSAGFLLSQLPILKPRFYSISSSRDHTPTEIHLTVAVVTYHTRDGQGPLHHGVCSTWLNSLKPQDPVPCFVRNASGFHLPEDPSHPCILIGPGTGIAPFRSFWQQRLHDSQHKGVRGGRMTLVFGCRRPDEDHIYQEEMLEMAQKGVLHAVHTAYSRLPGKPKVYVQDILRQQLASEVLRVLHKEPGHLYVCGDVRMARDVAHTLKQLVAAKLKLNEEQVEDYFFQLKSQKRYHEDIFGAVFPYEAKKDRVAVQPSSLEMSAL

Cytochrome P450 1A2 = molecular target: T1, Cytochrome P450 1A2 (Homo sapiens, UniProt P05177); assay: Inhibition of CYP1A2; assay type: ADME
T1 sequence (P05177 whole entry): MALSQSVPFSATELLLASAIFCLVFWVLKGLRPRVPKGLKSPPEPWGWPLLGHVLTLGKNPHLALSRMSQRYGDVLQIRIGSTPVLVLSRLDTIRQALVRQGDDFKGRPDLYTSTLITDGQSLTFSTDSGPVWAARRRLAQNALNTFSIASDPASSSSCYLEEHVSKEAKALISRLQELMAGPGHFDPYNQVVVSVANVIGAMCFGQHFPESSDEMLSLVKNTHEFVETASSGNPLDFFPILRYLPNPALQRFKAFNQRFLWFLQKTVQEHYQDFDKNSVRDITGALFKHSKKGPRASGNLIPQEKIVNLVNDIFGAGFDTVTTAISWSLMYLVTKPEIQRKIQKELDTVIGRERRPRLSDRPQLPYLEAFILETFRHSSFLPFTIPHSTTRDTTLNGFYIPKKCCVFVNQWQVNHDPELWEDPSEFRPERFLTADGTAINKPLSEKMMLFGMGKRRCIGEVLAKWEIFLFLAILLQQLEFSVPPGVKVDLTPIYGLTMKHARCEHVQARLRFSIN

Hepatocyte [5] = assay: Metabolic stability in primates liver hepatocytes assessed as compound turnover after 120 mins; assay type: ADME, cell-based; conditions: 2 h
Cytochrome P450 2D6 = Cytochrome P450 2D6 (Homo sapiens, UniProt P10635); assay: Inhibition of CYP2D6; assay type: ADME
Chain of Cytochrome P450 2D6 (P10635 whole entry): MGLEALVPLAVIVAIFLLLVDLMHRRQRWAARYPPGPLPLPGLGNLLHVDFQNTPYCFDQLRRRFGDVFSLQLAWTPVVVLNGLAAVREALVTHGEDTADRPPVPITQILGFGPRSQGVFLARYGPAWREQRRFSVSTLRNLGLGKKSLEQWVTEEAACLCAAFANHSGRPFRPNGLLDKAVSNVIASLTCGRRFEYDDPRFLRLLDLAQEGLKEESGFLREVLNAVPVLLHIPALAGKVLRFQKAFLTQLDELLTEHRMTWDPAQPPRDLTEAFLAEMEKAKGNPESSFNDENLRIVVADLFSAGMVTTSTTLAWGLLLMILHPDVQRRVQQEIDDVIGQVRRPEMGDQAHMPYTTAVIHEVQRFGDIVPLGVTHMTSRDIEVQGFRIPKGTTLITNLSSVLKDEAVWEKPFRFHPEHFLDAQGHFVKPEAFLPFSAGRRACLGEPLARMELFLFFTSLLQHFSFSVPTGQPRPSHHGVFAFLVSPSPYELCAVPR

Cytochrome P450 2C9 = Cytochrome P450 2C9 (Homo sapiens, UniProt P11712); assay: Inhibition of CYP2C9; assay type: ADME
Chain of Cytochrome P450 2C9 (P11712 whole entry): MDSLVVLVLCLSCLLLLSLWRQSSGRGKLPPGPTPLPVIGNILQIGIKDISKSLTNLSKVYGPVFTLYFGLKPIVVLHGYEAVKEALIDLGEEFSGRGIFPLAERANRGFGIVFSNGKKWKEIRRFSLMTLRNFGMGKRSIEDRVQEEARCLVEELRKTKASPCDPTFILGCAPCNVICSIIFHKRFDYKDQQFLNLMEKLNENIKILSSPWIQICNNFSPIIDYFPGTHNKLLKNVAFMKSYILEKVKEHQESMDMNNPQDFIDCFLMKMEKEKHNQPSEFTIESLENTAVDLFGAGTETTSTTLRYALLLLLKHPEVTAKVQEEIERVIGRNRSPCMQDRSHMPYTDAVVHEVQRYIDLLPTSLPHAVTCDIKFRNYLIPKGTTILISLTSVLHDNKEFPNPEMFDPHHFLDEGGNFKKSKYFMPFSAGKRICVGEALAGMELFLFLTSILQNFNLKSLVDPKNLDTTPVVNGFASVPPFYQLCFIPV

Hepatocyte [6] = assay: Metabolic stability in rat liver hepatocytes assessed as compound turnover after 120 mins; assay type: ADME, cell-based; conditions: 2 h
[7] = Vasoconstrictive activity in U46619 precontracted human arteries assessed as inhibition of acetylcholine-induced vasorelaxation at 100 uM after 50 mins; assay type: tissue-based, Artery
Method in brief: (§2)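 Human resistance artery rings (~2 mm) from surgical tissue, wire-mounted in myograph baths of Krebs PSS at 37 °C, gassed with 95% O2/5% CO2. […] Compound given 50 min with or without L-arginine, then U46619 preconstriction and ACh curves (1×10⁻¹⁰ to 1×10⁻⁵ M). Responses as % of maximal U46619 contraction.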

Cytochrome P450 2C19 = Cytochrome P450 2C19 (Homo sapiens, UniProt P33261); assay: Inhibition of CYP2C19; assay type: ADME
Chain of Cytochrome P450 2C19 (P33261 whole entry): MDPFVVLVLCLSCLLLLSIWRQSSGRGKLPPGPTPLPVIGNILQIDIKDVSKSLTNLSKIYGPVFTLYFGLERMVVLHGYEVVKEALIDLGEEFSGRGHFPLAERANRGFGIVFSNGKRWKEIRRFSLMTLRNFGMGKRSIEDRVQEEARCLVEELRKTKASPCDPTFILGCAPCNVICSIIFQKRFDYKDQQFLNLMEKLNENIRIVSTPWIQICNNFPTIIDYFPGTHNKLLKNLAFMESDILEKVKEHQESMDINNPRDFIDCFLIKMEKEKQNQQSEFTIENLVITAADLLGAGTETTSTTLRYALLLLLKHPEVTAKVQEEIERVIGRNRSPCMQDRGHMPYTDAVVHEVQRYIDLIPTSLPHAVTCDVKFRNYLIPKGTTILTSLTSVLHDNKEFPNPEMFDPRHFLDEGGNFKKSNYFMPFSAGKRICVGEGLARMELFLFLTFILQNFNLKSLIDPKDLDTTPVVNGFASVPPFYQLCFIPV

Hepatocyte [8] = assay: Metabolic stability in human liver hepatocytes assessed as compound turnover after 120 mins; assay type: ADME, cell-based; conditions: 2 h
[9] = Vasoconstrictive activity in U46619 precontracted human arteries assessed as inhibition of acetylcholine-induced vasorelaxation at 100 uM after 50 mins in presence of L-arginine; assay type: tissue-based, Artery; method in brief: as §2
[10] = molecular target: Sodium-dependent noradrenaline transporter (Homo sapiens, UniProt P23975); assay: Displacement of [3H]nisoxetine from human NET expressed in CHO cells after 120 mins by scintillation counting; assay type: cell-based
Chain of Sodium-dependent noradrenaline transporter (P23975 whole entry): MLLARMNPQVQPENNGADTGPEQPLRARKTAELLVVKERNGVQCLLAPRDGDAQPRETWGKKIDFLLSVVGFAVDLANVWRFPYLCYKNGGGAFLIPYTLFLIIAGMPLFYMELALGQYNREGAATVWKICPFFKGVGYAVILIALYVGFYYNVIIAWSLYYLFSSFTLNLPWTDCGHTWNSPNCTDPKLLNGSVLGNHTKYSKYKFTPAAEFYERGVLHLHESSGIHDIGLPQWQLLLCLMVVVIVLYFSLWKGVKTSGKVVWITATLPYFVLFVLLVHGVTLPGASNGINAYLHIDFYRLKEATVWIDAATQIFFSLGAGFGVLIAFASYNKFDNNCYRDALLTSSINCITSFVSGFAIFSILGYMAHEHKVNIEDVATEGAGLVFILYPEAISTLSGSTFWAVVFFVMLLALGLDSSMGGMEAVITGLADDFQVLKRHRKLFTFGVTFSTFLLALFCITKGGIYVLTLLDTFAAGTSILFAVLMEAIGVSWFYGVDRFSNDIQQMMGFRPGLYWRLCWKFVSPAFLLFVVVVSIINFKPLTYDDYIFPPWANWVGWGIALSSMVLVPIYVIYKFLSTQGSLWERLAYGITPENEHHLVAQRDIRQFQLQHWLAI
Method in brief: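 Membranes from hNET-transfected CHO cells (20 μg protein) incubated 120 min at 4 °C with 1 nM [3H]nisoxetine in 50 mM Tris-HCl pH 7.4, 120 mM NaCl, 5 mM KCl. Nonspecific binding defined with 1 μM desipramine. Filtered on PEI-soaked GF/B and counted.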

[11] = molecular target: T2, Muscarinic acetylcholine receptor M5 (Homo sapiens) (UniProt P08912); assay: Inhibition of human muscarinic M5 receptor at 10 uM
T2 sequence (whole entry): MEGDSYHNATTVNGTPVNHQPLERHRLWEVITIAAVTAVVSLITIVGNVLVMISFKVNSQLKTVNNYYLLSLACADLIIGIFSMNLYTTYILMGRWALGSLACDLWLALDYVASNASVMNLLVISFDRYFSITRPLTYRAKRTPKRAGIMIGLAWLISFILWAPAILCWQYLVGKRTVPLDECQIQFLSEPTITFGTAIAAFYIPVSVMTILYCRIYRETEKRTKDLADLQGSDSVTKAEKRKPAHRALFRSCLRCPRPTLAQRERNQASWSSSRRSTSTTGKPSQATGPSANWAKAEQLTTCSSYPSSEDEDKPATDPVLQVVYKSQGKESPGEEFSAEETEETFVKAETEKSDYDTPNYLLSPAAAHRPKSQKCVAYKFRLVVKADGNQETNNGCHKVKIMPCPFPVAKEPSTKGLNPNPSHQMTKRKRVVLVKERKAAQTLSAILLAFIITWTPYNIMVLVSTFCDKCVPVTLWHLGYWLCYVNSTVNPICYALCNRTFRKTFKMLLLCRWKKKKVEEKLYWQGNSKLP
Method in brief: (§3)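 Broad in vitro receptor binding screen at one concentration, 10 μM. Specific binding taken as total minus nonspecific binding with excess unlabeled ligand. […] A reference compound was run concurrently in each assay.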

[12] = molecular target: Mu-type opioid receptor (Homo sapiens) (UniProt P35372); assay: Inhibition of mu opioid receptor at 10 uM; method in brief: as §3
Chain of Mu-type opioid receptor (Homo sapiens) (P35372 whole entry): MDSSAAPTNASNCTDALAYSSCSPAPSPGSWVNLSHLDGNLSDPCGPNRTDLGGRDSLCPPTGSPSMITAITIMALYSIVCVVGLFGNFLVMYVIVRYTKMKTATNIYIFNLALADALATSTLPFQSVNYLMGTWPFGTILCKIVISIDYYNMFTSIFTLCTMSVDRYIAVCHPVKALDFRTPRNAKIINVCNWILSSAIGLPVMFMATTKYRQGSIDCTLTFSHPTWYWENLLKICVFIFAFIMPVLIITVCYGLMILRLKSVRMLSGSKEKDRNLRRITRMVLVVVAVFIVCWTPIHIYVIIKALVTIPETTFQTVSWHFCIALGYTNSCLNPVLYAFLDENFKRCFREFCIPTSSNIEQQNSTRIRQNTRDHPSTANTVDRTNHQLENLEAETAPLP

[13] = molecular target: T3, Muscarinic acetylcholine receptor M1 (Homo sapiens) (UniProt P11229); assay: Inhibition of human muscarinic M1 receptor at 10 uM; method in brief: as §3
T3 sequence (whole entry): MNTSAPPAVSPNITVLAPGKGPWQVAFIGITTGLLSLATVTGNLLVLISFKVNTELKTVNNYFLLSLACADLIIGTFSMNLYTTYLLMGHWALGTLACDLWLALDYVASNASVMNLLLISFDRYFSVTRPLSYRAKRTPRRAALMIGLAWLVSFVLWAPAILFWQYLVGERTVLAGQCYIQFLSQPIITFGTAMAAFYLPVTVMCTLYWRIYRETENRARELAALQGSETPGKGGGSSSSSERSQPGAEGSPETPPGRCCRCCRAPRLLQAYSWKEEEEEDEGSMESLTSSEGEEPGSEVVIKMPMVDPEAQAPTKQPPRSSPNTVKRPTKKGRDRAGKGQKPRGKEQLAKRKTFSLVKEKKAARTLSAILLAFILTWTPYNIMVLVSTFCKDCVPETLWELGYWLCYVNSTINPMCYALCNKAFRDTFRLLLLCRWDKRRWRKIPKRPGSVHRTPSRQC

[14] = molecular target: Muscarinic acetylcholine receptor M3 (Homo sapiens) (UniProt P20309); assay: Inhibition of human muscarinic M3 receptor at 10 uM; method in brief: as §3
Chain of Muscarinic acetylcholine receptor M3 (Homo sapiens) (P20309 whole entry, looked up): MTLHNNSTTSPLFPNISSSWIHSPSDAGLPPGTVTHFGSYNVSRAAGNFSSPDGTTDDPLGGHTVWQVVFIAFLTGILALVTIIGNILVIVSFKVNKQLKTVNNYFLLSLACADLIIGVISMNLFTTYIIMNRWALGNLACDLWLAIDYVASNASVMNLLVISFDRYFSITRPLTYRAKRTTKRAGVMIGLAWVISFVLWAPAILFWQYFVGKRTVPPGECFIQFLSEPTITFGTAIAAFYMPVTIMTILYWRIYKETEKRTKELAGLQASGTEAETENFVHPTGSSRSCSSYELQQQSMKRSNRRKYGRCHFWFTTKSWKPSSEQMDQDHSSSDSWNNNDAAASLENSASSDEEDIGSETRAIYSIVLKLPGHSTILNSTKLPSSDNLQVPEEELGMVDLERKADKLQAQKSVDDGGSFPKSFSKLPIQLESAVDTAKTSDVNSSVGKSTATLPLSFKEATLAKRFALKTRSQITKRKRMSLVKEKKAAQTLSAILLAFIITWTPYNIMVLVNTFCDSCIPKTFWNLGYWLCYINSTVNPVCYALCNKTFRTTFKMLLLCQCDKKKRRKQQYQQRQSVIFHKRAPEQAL

[15] = molecular target: T4, Muscarinic acetylcholine receptor M4 (Homo sapiens) (UniProt P08173); assay: Inhibition of human muscarinic M4 receptor at 10 uM; method in brief: as §3
T4 sequence (whole entry): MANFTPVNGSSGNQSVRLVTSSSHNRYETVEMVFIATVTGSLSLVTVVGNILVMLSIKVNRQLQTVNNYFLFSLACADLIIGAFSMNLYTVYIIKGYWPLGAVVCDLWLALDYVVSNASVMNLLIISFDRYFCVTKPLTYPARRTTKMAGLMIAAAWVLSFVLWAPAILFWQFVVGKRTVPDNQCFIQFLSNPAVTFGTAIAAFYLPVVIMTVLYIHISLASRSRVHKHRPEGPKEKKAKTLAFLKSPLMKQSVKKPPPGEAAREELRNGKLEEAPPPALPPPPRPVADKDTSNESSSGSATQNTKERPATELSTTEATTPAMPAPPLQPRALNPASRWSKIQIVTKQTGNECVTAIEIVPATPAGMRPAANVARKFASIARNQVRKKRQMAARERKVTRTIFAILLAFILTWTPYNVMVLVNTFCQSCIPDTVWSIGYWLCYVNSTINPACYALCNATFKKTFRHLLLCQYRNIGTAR

[16] = Inhibition of sigma receptor at 10 uM; method in brief: as §3
[17] = molecular target: T5, Muscarinic acetylcholine receptor M2 (Homo sapiens) (UniProt P08172); assay: Inhibition of human muscarinic M2 receptor at 10 uM; method in brief: as §3
T5 sequence (whole entry): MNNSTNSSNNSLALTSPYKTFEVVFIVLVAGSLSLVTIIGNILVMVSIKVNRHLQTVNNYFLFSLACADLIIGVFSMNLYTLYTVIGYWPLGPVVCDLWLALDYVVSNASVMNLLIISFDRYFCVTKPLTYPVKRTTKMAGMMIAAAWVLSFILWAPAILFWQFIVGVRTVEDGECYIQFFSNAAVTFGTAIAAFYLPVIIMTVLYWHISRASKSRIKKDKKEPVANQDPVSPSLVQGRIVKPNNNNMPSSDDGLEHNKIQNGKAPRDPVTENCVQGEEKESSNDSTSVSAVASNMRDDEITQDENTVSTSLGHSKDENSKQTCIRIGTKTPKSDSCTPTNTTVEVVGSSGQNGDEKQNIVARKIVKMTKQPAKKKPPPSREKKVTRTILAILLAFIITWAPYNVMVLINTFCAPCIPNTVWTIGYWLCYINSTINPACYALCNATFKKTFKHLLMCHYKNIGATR

Chain of Cytochrome P450 3A4 (P08684 whole entry): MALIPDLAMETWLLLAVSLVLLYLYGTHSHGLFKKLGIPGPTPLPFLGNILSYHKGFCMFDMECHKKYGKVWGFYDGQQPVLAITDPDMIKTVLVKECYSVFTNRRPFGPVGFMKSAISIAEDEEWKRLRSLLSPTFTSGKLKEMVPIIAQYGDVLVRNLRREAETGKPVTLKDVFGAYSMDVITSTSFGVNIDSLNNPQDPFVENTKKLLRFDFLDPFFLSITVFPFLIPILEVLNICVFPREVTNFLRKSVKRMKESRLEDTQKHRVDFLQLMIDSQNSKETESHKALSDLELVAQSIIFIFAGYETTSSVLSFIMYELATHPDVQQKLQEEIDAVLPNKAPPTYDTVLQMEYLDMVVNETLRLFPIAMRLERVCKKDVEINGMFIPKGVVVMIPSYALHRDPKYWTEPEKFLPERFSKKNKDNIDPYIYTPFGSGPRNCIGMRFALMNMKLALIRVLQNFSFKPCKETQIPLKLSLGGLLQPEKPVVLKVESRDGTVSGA

For `CNC1CCCC(c2c[nH]c3ccc(NC(=N)c4cccs4)cc23)C1.Cl` (single isomer, unassigned; (+)), the IC50 (Cytochrome P450 3A4) was 100 µM, the Activity (Rattus norvegicus [1]) was 90% and the Activity (Rattus norvegicus [2]) was 96%. For the same compound, the Stability [3] was “Stable”, the IC50 [4] was 6.76 µM and the IC50 (Cytochrome P450 1A2) was “Not Active”. For the same compound, the Stability (Hepatocyte [5]) was “Stable”, the IC50 (Cytochrome P450 2D6) was 5.14 µM and the IC50 (Cytochrome P450 2C9) was “Not Active”. For the same compound, the Stability (Hepatocyte [6]) was “Stable”, the Activity [7] was “Non-toxic” and the IC50 (Cytochrome P450 2C19) was > 100 µM. The Stability (Hepatocyte [8]) was “Stable”, the Activity [9] was “Non-toxic” and the IC50 [10] was 1 µM.

For `CNC1CCCC(c2c[nH]c3ccc(NC(=N)c4cccs4)cc23)C1` (single isomer, unassigned; (+)), the inhibition [11] was 87%, the inhibition [12] was 53% and the inhibition [13] was 80%. It also gave an inhibition [14] of 88%, an inhibition [15] of 93% and an inhibition [16] of 61%. It also gave an inhibition [17] of 87%.

Source: ChEMBL document CHEMBL2034871, “First-in-class, dual-action, 3,5-disubstituted indole derivatives having human nitric oxide synthase (nNOS) and norepinephrine reuptake inhibitory (NERI) activity for the treatment of neuropathic pain” (J Med Chem, 2012)
